From ChEMBL document CHEMBL3091318, “Potent and broad-spectrum antibacterial activity of indole-based bisamidine antibiotics: synthesis and SAR of novel analogs of MBX 1066 and MBX 1090” (2013)

Experiments:
Format in all cases: functional
Enterococcus faecalis [1] = test: Antimicrobial activity vancomycin-resistant Enterococcus faecalis ATCC 51575 after 16 to 20 hrs by broth microdilution method
Outline: (§1)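 CLSI broth microdilution. Log-phase cultures in cation-adjusted Mueller–Hinton broth were seeded at 1×10^5 CFU/mL and incubated at 37 °C with shaking for 16–20 h. Compounds were diluted from DMSO stocks to a final 1% DMSO. Growth was read as OD600, and MIC was taken as the lowest concentration with no apparent growth. At least 3 runs were done, and the average MIC is reported in μg/ml.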

Pseudomonas aeruginosa [2] = test: Antimicrobial activity against efflux pump-positive Pseudomonas aeruginosa PAO1 ATCC BAA-47 after 16 to 20 hrs by broth microdilution method
Outline: (§2)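 CLSI broth microdilution. Log-phase cultures grown in cation-adjusted Mueller–Hinton broth and seeded at 1×10^5 CFU/mL. Plates incubated at 37 °C with shaking for 16–20 h. DMSO stocks of compound were diluted into medium to 1% DMSO final. Growth was read as OD600. MIC (μg/ml) is the lowest concentration with no apparent growth, averaged over at least 3 assays.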

Enterococcus faecalis [3] = test: Antimicrobial activity Enterococcus faecalis ATCC 29212 after 16 to 20 hrs by broth microdilution method; outline: as §2
Escherichia coli [4] = test: Antimicrobial activity against efflux pump-positive Escherichia coli K-12 after 16 to 20 hrs by broth microdilution method; outline: as §2
Staphylococcus aureus [5] = test: Antimicrobial activity against Staphylococcus aureus ATCC 25923 after 16 to 20 hrs by broth microdilution method; outline: as §1
Escherichia coli [6] = test: Antimicrobial activity against TolC efflux-deficient Escherichia coli K-12 after 16 to 20 hrs by broth microdilution method; outline: as §2
Staphylococcus aureus [7] = test: Antimicrobial activity methicillin-resistant against Staphylococcus aureus clinical isolate 1094 after 16 to 20 hrs by broth microdilution method
Acinetobacter baumannii = test: Antimicrobial activity against Acinetobacter baumannii ATCC 19606 after 16 to 20 hrs by broth microdilution method; outline: as §2
Escherichia coli [8] = test: Selectivity ratio of MIC for efflux pump-positive Escherichia coli K-12 to MIC for TolC efflux-deficient Escherichia coli K-12
Pseudomonas aeruginosa [9] = test: Antimicrobial activity against efflux pump mexAB-oprM-deficient Pseudomonas aeruginosa PAO1 after 16 to 20 hrs by broth microdilution method; outline: as §2
Bacillus anthracis = test: Antimicrobial activity against Bacillus anthracis Sterne after 16 to 20 hrs by broth microdilution method; outline: as §1
Haemophilus influenzae = test: Antimicrobial activity against Haemophilus influenzae ATCC 10211 after 16 to 20 hrs by broth microdilution method
Outline: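 Broth microdilution per CLSI in Haemophilus Test Medium at 37 °C under 5% CO₂ for 16–20 h, seeded at 1×10^5 CFU/mL. Compound was added from DMSO stocks to 1% DMSO final. Growth was read as OD600. MIC (μg/ml) is the lowest concentration without apparent growth, averaged from at least 3 runs.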

Klebsiella pneumoniae = test: Antimicrobial activity against Klebsiella pneumoniae ATCC 13882 after 16 to 20 hrs by broth microdilution method; outline: as §2
Pseudomonas aeruginosa [10] = test: Selectivity ratio of MIC for efflux pump-positive Pseudomonas aeruginosa PAO1 ATCC BAA-47 to MIC for efflux pump mexAB-oprM-deficient Pseudomonas aeruginosa PAO1
Escherichia coli [11] = test: Ratio of MBX 1066 MIC to compound MIC for Escherichia coli K-12 after 16 to 20 hrs by broth microdilution method
Pseudomonas aeruginosa [12] = test: Ratio of MBX 1066 MIC to compound MIC for Pseudomonas aeruginosa PAO1 ATCC BAA-47 after 16 to 20 hrs by broth microdilution method

SMILES | MIC (Enterococcus faecalis [1]) [µg/mL] | MIC (Pseudomonas aeruginosa [2]) [µg/mL] | MIC (Enterococcus faecalis [3]) [µg/mL] | MIC (Escherichia coli [4]) [µg/mL] | MIC (Staphylococcus aureus [5]) [µg/mL] | MIC (Escherichia coli [6]) [µg/mL] | MIC (Staphylococcus aureus [7]) [µg/mL] | MIC (Acinetobacter baumannii) [µg/mL] | Ratio (Escherichia coli [8]) | MIC (Pseudomonas aeruginosa [9]) [µg/mL] | MIC (Bacillus anthracis) [µg/mL] | MIC (Haemophilus influenzae) [µg/mL] | MIC (Klebsiella pneumoniae) [µg/mL] | Ratio (Pseudomonas aeruginosa [10]) | Ratio (Escherichia coli [11]) | Ratio (Pseudomonas aeruginosa [12])
O=C(O)C(F)(F)F.c1cc2cc(-c3ccc(-c4cc5ccc(C6=NCCN6)cc5[nH]4)cc3)[nH]c2cc1C1=NCCN1 | 0.16 | 7.5 | 0.16 | 1.25 | 0.16 | 0.16 | 0.16 | > 80 | 8 | 1.25 | 0.31 | 0.63 | 0.31 | 6 |  | 
O=C(O)C(F)(F)F.c1cc2cc(-c3ccc(-c4cc5ccc(C6=NCCCN6)cc5[nH]4)cc3)[nH]c2cc1C1=NCCCN1 | 0.08 | 0.31 | 0.08 | 0.16 | 0.08 | 0.16 | 0.08 | 2.5 |  | 0.31 | 0.08 | 0.31 | 0.31 |  | 10 | >20
